For orientation: IC50 means the midpoint of a concentration-inhibition curve. A low value points to inhibition by little substance. As a reminder, the EC50 is the midpoint of the concentration-response curve. A low value points to higher potency in that assay.

Data set [1] relates to MKN-45. As to the kind of experiment: Tested for cytotoxic activity against human stomach cancer cells (MKN-45). The data set is classed as functional, cell-based. The method, boiled down:
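The human stomach cancer MKN-45 cell line was used. Cytotoxicity was read out by a colorimetric tetrazolium–formazan assay and by sulforhodamine B dye staining.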

For data set [2], the system named is MKN-45. Put plainly: Ratio of compound toxicity to that of anticancer activity against human stomach cancer cells MKN-45 in mice. It is filed as functional. The method, boiled down:
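MKN-45 human stomach cancer cells were implanted subcutaneously in a side flank of nude mice. Dosing began once tumors reached 0.2 cm³ or larger and was given intravenously five times per week for 2 weeks. GID75 is the approximate dose giving 75% tumor growth inhibition. LD10 is the approximate 10% lethal dose on the same schedule. Safety margin is LD10/GID75.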

In data set [3] the test system is P388. As to the kind of experiment: The compound was tested for the cytotoxic activity against murine leukemia cells (P388). As to conditions: Mus musculus. It is filed as functional, cell-based. Summed up: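 The murine leukemia P388 cell line was used. Cytotoxicity was read out by a colorimetric tetrazolium–formazan assay.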
Data set [4] relates to P388. As to the kind of experiment: Compound was tested for the effect on the formation of protein-DNA complex in P388 cells investigated by the K+/SDS method. It is filed as functional, Mus musculus. The method, boiled down: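 Formation of topoisomerase–DNA (protein–DNA) complexes was measured in murine leukemia P388 cells by K+/SDS precipitation. Activity was reported as EC200.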

For another data set, the target named is Protein kinase C (PKC). Put plainly: Inhibitory effect on protein kinase C using histone II-As as substrate. It is filed as protein assay.
For another data set, the species on record is Mus sp. As to the kind of experiment: Tested for toxicity in mice. The data set is classed as organism-based. As to conditions: in vivo. The method, boiled down: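 Nude mice bearing subcutaneous MKN-45 human stomach cancer flank xenografts; dosing intravenous five times/week for 2 weeks, starting once tumors reached 0.2 cm³ or larger. Toxicity expressed as LD₁₀, the approximate dose lethal to 10% of animals on this schedule.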

Another data set has as its target DNA topoisomerase II (Homo sapiens, UniProt P11388+Q02880). Put plainly: Tested for inhibitory effect on topoisomerase-2 mediated DNA cleavage using super coiled pBR322 plasmid DNA. It is filed as functional.
Another data set deals with T1, DNA topoisomerase 1 (Homo sapiens, UniProt P11387).
T1 sequence (P11387 whole entry): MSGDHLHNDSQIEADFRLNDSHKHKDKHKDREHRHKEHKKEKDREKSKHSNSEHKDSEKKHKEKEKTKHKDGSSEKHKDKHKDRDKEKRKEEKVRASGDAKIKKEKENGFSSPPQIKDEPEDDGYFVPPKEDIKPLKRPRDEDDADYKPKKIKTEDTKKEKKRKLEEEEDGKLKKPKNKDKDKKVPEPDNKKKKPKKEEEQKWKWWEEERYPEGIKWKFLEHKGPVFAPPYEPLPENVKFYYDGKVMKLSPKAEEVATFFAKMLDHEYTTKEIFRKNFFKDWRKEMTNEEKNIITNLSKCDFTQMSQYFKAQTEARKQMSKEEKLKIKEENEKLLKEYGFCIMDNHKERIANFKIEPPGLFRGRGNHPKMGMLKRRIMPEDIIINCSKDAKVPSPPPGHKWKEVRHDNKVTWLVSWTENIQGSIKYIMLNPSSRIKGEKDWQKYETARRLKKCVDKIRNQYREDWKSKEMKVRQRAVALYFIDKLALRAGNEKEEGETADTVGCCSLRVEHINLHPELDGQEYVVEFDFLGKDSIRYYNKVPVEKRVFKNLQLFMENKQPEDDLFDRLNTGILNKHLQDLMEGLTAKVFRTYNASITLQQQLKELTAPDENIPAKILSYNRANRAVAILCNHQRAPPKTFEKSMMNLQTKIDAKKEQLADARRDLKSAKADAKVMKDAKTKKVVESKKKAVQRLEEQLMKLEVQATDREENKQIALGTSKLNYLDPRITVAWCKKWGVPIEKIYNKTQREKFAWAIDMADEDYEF
Put plainly: Inhibitory effect on topoisomerase-1 mediated DNA cleavage using supercoiled pBR322 plasmid DNA. The data set is classed as functional.

The test system of data set [5] is MKN-45. Put plainly: Inhibitory activity against human stomach cancer cells MKN-45 in nude mice after intravenous dose.

On to `O=C1c2c(c3c4ccc(O)cc4n([C@@H]4O[C@H](CO)[C@H](O)[C@H]4O)c3c3[nH]c4cc(O)ccc4c23)C(=O)N1NC(CO)CO`, for which the IC50 in the data set with MKN-45 [1] was 6 nM; in the data set with P388 [3] it was 0.96 nM; at Protein kinase C (PKC), more than 200000 nM. Besides, the Saftey margin in the data set on MKN-45 [2] turned out to be 1.4. Also, the EC200 in the data set on P388 [4] was 60 nM. In the data set listed under Mus sp., this molecule had an LD10 of 420 mg m**-2. The 50% effective concentration (EC50) at DNA topoisomerase II is more than 50000 nM; at DNA topoisomerase 1 it was 17 nM. In the data set on MKN-45 [5], the GID75 worked out at 300 mg m**-2.
Turning to `O=C1c2c(c3c4ccc(O)cc4n([C@H]4O[C@H](CO)[C@@H](O)[C@H]4O)c3c3[nH]c4cc(O)ccc4c23)C(=O)N1NC(CO)CO`, the IC50 with MKN-45 [1] worked out at 130 nM; in the data set with P388 [3], 19 nM; against Protein kinase C (PKC) it was 21000 nM. Also, in the data set on MKN-45 [2], the Saftey margin came to 1.9. For the same molecule, the EC200 in the data set with P388 [4] came out at 450 nM. In the data set filed under Mus sp., this molecule registered an LD10 of 1000 mg m**-2. The EC50 at DNA topoisomerase II was more than 50000 nM; at DNA topoisomerase 1 it was 30 nM. This molecule also gave a GID75 with MKN-45 [5] of 540 mg m**-2.
As to `O=C1c2c(c3c4ccc(O)cc4n([C@@H]4O[C@H](CO)[C@@H](O)[C@H](O)[C@H]4O)c3c3[nH]c4cc(O)ccc4c23)C(=O)N1NC(CO)CO` [EDOTECARIN], the IC50 in the data set on MKN-45 [1] was 4.8 nM; in the data set on P388 [3] it was 1.5 nM; against Protein kinase C (PKC), 200000 nM. In addition, the Saftey margin in the data set with MKN-45 [2] is given as more than 36. Further, the EC200 in the data set on P388 [4] came out at 100 nM. This molecule also showed an LD10 in the data set filed under Mus sp. of more than 1600 mg m**-2. Besides, the EC50 on DNA topoisomerase II is more than 50000 nM; at DNA topoisomerase 1, 51 nM. The GID75 in the data set on MKN-45 [5] was 45 mg m**-2.

For the origin of these results see ChEMBL document CHEMBL1133404, “Synthesis and biological activities of NB-506 analogues modified at the glucose group” (Bioorg Med Chem Lett, 2000).
